Converted amounts (≈) assume the structure as drawn.
Assays:
Type in all cases: functional
Prevotella buccae = assay: Antimicrobial activity against Prevotella buccae under anaerobic conditions after 44 hrs by CLSI-M11-47 protocol based agar dilution method; settings: Segatella buccae
Procedure, shortened: (§1)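 Clinical isolates were stored at −70°C in 20% skim milk and identified phenotypically or by partial 16S rRNA sequencing. Each strain was subcultured twice from frozen stock. Cell paste from 48-h cultures was suspended in brucella broth to a 0.5 McFarland standard. About 10^5 CFU per spot were applied by Steers replicator to agar dilution plates prepared on the day of testing. Plates were incubated 44 h at 37°C in an anaerobic chamber. MIC was taken as the lowest concentration giving complete inhibition or marked reduction of growth versus the drug-free control.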

Anaerococcus murdochii = assay: Antimicrobial activity against Anaerococcus murdochii under anaerobic conditions after 44 hrs by CLSI-M11-47 protocol based agar dilution method
Procedure, shortened: (§2)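 Reference agar dilution per CLSI M11-A7 with plates made on test day. Clinical isolates were stored at −70°C in 20% skim milk, subcultured twice, and 48-h cell paste was suspended in brucella broth to 0.5 McFarland. About 10^5 CFU/spot was applied with a Steers replicator. Plates were incubated 44 h at 37°C anaerobically. MIC was the lowest concentration giving complete inhibition or marked growth reduction versus the drug-free control.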

[1] = system: Peptostreptococcus anaerobius; assay: Antimicrobial activity against Peptostreptococcus anaerobius under anaerobic conditions after 44 hrs by CLSI-M11-47 protocol based agar dilution method; procedure, shortened: as §1
Peptoniphilus harei = assay: Antimicrobial activity against Peptoniphilus harei under anaerobic conditions after 44 hrs by CLSI-M11-47 protocol based agar dilution method; procedure, shortened: as §1
Lacticaseibacillus casei = assay: Antimicrobial activity against Lactobacillus casei under anaerobic conditions after 44 hrs by CLSI-M11-47 protocol based agar dilution method; procedure, shortened: as §1
Schaalia odontolytica = assay: Antimicrobial activity against Actinomyces odontolyticus under anaerobic conditions after 44 hrs by CLSI-M11-47 protocol based agar dilution method; procedure, shortened: as §2
Peptoniphilus lacrimalis = assay: Antimicrobial activity against Peptoniphilus lacrimalis under anaerobic conditions after 44 hrs by CLSI-M11-47 protocol based agar dilution method; procedure, shortened: as §1
Fusobacterium nucleatum = assay: Antimicrobial activity against Fusobacterium nucleatum under anaerobic conditions after 44 hrs by CLSI-M11-47 protocol based agar dilution method; procedure, shortened: as §1
Clostridium symbiosum = assay: Antimicrobial activity against Clostridium symbiosum under anaerobic conditions after 44 hrs by CLSI-M11-47 protocol based agar dilution method; procedure, shortened: as §2
Prevotella bivia = assay: Antimicrobial activity against Prevotella bivia under anaerobic conditions after 44 hrs by CLSI-M11-47 protocol based agar dilution method; procedure, shortened: as §1
Eubacterium saburreum = assay: Antimicrobial activity against Eubacterium saburreum under anaerobic conditions after 44 hrs by CLSI-M11-47 protocol based agar dilution method; settings: Lachnoanaerobaculum saburreum; procedure, shortened: as §2
Fusobacterium varium = assay: Antimicrobial activity against Fusobacterium varium under anaerobic conditions after 44 hrs by CLSI-M11-47 protocol based agar dilution method; procedure, shortened: as §1
Eubacterium contortum = assay: Antimicrobial activity against Eubacterium contortum under anaerobic conditions after 44 hrs by CLSI-M11-47 protocol based agar dilution method; settings: Faecalicatena contorta; procedure, shortened: as §2
Propionibacterium avidum = assay: Antimicrobial activity against Propionibacterium avidum under anaerobic conditions after 44 hrs by CLSI-M11-47 protocol based agar dilution method; settings: Cutibacterium avidum; procedure, shortened: as §1
[2] = system: Peptostreptococcus stomatis; assay: Antimicrobial activity against Peptostreptococcus stomatis under anaerobic conditions after 44 hrs by CLSI-M11-47 protocol based agar dilution method; procedure, shortened: as §1
[3] = system: Paeniclostridium sordellii; assay: Antimicrobial activity against Clostridium sordellii under anaerobic conditions after 44 hrs by CLSI-M11-47 protocol based agar dilution method; settings: Paraclostridium sordellii; procedure, shortened: as §2
Bacteroides fragilis = assay: Antimicrobial activity against Bacteroides fragilis spp. under anaerobic conditions after 44 hrs by CLSI-M11-47 protocol based agar dilution method; procedure, shortened: as §2
Eubacterium cylindroides = assay: Antimicrobial activity against Eubacterium cylindroides under anaerobic conditions after 44 hrs by CLSI-M11-47 protocol based agar dilution method; settings: Faecalitalea cylindroides; procedure, shortened: as §2
Veillonella = assay: Antimicrobial activity against Veillonella spp. under anaerobic conditions after 44 hrs by CLSI-M11-47 protocol based agar dilution method; procedure, shortened: as §1
Prevotella tannerae = assay: Antimicrobial activity against Prevotella tannerae under anaerobic conditions after 44 hrs by CLSI-M11-47 protocol based agar dilution method; settings: Alloprevotella tannerae; procedure, shortened: as §1
[Clostridium] innocuum = Antimicrobial activity against Clostridium […] under anaerobic conditions after 44 hrs by CLSI-M11-47 protocol based agar dilution method; procedure, shortened: as §2
Anaerococcus prevotii = assay: Antimicrobial activity against Anaerococcus prevotii under anaerobic conditions after 44 hrs by CLSI-M11-47 protocol based agar dilution method; procedure, shortened: as §2
Prevotella denticola = assay: Antimicrobial activity against Prevotella denticola under anaerobic conditions after 44 hrs by CLSI-M11-47 protocol based agar dilution method; procedure, shortened: as §1
Clostridium perfringens = assay: Antimicrobial activity against Clostridium perfringens under anaerobic conditions after 44 hrs by CLSI-M11-47 protocol based agar dilution method
Thomasclavelia ramosa = assay: Antimicrobial activity against Clostridium ramosum under anaerobic conditions after 44 hrs by CLSI-M11-47 protocol based agar dilution method; procedure, shortened: as §2
Clostridium glycolicum = assay: Antimicrobial activity against Clostridium glycolicum under anaerobic conditions after 44 hrs by CLSI-M11-47 protocol based agar dilution method; settings: Terrisporobacter glycolicus; procedure, shortened: as §2
Parvimonas micra = assay: Antimicrobial activity against Parvimonas micra under anaerobic conditions after 44 hrs by CLSI-M11-47 protocol based agar dilution method; procedure, shortened: as §1
Solobacterium moorei = assay: Antimicrobial activity against Solobacterium moorei under anaerobic conditions after 44 hrs by CLSI-M11-47 protocol based agar dilution method; procedure, shortened: as §1
Gemella sanguinis = assay: Antimicrobial activity against Gemella sanguinis under anaerobic conditions after 44 hrs by CLSI-M11-47 protocol based agar dilution method; procedure, shortened: as §1
Prevotella intermedia = assay: Antimicrobial activity against Prevotella intermedia under anaerobic conditions after 44 hrs by CLSI-M11-47 protocol based agar dilution method; procedure, shortened: as §1
[4] = system: Parabacteroides distasonis; assay: Antimicrobial activity against Bacteroides distasonis under anaerobic conditions after 44 hrs by CLSI-M11-47 protocol based agar dilution method; procedure, shortened: as §2
Lacrimispora sphenoides = assay: Antimicrobial activity against Clostridium sphenoides under anaerobic conditions after 44 hrs by CLSI-M11-47 protocol based agar dilution method; procedure, shortened: as §2

Question: How did the MIC50 (Prevotella buccae) turn out when Cc1ncc([N+](=O)[O-])n1CCO [METRONIDAZOLE] was run?
Answer: The MIC50 was 0.5 µg/mL (≈ 2.92 µM).

Question: What about the MIC90 (Prevotella buccae) of the same compound?
Answer: Its MIC90 is 1 µg/mL (≈ 5.84 µM).

Question: What about the MIC50 (Anaerococcus murdochii) of the same compound?
Answer: Its MIC50 is 1 µg/mL (≈ 5.84 µM).

Question: And the MIC90 (Anaerococcus murdochii)?
Answer: Its MIC90 is 4 µg/mL (≈ 23.4 µM).

Question: And the MIC50 [1]?
Answer: The MIC50 was 0.5 µg/mL (≈ 2.92 µM).

Question: And the MIC90 [1]?
Answer: The MIC90 was 1 µg/mL (≈ 5.84 µM).

Question: What about the MIC50 (Peptoniphilus harei) of the same compound?
Answer: The MIC50 was 1 µg/mL (≈ 5.84 µM).

Question: And the MIC90 (Peptoniphilus harei)?
Answer: Its MIC90 is 4 µg/mL (≈ 23.4 µM).

Question: And the MIC50 (Lacticaseibacillus casei)?
Answer: Its MIC50 is over 64 µg/mL.

Question: And the MIC90 (Lacticaseibacillus casei)?
Answer: The MIC90 was over 64 µg/mL.

Question: What about the MIC50 (Schaalia odontolytica) of the same compound?
Answer: The MIC50 was over 32 µg/mL.

Question: And the MIC90 (Schaalia odontolytica)?
Answer: The MIC90 was over 32 µg/mL.

Question: What about the MIC50 (Peptoniphilus lacrimalis) of the same compound?
Answer: The MIC50 was 1 µg/mL (≈ 5.84 µM).

Question: And the MIC90 (Peptoniphilus lacrimalis)?
Answer: Its MIC90 is 4 µg/mL (≈ 23.4 µM).

Question: What about the MIC50 (Fusobacterium nucleatum) of the same compound?
Answer: Its MIC50 is at most 0.03 µg/mL.

Question: And the MIC90 (Fusobacterium nucleatum)?
Answer: The MIC90 was 0.25 µg/mL (≈ 1.46 µM).

Question: What about the MIC50 (Clostridium symbiosum) of the same compound?
Answer: The MIC50 was 0.5 µg/mL (≈ 2.92 µM).

Question: And the MIC90 (Clostridium symbiosum)?
Answer: The MIC90 was 4 µg/mL (≈ 23.4 µM).

Question: What about the MIC50 (Prevotella bivia) of the same compound?
Answer: Its MIC50 is 1 µg/mL (≈ 5.84 µM).

Question: And the MIC90 (Prevotella bivia)?
Answer: The MIC90 was 2 µg/mL (≈ 11.7 µM).

Question: What about the MIC50 (Eubacterium saburreum) of the same compound?
Answer: Its MIC50 is 0.5 µg/mL (≈ 2.92 µM).

Question: And the MIC90 (Eubacterium saburreum)?
Answer: Its MIC90 is 1 µg/mL (≈ 5.84 µM).

Question: What about the MIC50 (Fusobacterium varium) of the same compound?
Answer: The MIC50 was 0.25 µg/mL (≈ 1.46 µM).

Question: And the MIC90 (Fusobacterium varium)?
Answer: The MIC90 was 0.5 µg/mL (≈ 2.92 µM).

Question: And the MIC50 (Eubacterium contortum)?
Answer: The MIC50 was 0.5 µg/mL (≈ 2.92 µM).

Question: What about the MIC90 (Eubacterium contortum) of the same compound?
Answer: The MIC90 was 1 µg/mL (≈ 5.84 µM).

Question: What about the MIC50 (Propionibacterium avidum) of the same compound?
Answer: The MIC50 was over 32 µg/mL.

Question: And the MIC90 (Propionibacterium avidum)?
Answer: Its MIC90 is over 31 µg/mL.

Question: What about the MIC50 [2] of the same compound?
Answer: Its MIC50 is 0.5 µg/mL (≈ 2.92 µM).

Question: What about the MIC90 [2] of the same compound?
Answer: Its MIC90 is 1 µg/mL (≈ 5.84 µM).

Question: What about the MIC50 [3] of the same compound?
Answer: The MIC50 was 0.5 µg/mL (≈ 2.92 µM).

Question: And the MIC90 [3]?
Answer: Its MIC90 is 4 µg/mL (≈ 23.4 µM).

Question: What about the MIC50 (Bacteroides fragilis) of the same compound?
Answer: The MIC50 was 1 µg/mL (≈ 5.84 µM).

Question: What about the MIC90 (Bacteroides fragilis) of the same compound?
Answer: The MIC90 was 2 µg/mL (≈ 11.7 µM).

Question: What about the MIC50 (Eubacterium cylindroides) of the same compound?
Answer: Its MIC50 is 0.5 µg/mL (≈ 2.92 µM).

Question: And the MIC90 (Eubacterium cylindroides)?
Answer: The MIC90 was 1 µg/mL (≈ 5.84 µM).

Question: What about the MIC50 (Veillonella) of the same compound?
Answer: Its MIC50 is 2 µg/mL (≈ 11.7 µM).

Question: And the MIC90 (Veillonella)?
Answer: Its MIC90 is 8 µg/mL (≈ 46.7 µM).

Question: What about the MIC50 (Prevotella tannerae) of the same compound?
Answer: Its MIC50 is 0.5 µg/mL (≈ 2.92 µM).

Question: What about the MIC90 (Prevotella tannerae) of the same compound?
Answer: The MIC90 was 2 µg/mL (≈ 11.7 µM).

Question: What about the MIC50 ([Clostridium] innocuum) of the same compound?
Answer: The MIC50 was 1 µg/mL (≈ 5.84 µM).

Question: What about the MIC90 ([Clostridium] innocuum) of the same compound?
Answer: The MIC90 was 4 µg/mL (≈ 23.4 µM).

Question: What about the MIC50 (Anaerococcus prevotii) of the same compound?
Answer: Its MIC50 is 1 µg/mL (≈ 5.84 µM).

Question: And the MIC90 (Anaerococcus prevotii)?
Answer: Its MIC90 is 2 µg/mL (≈ 11.7 µM).

Question: What about the MIC50 (Prevotella denticola) of the same compound?
Answer: Its MIC50 is 0.5 µg/mL (≈ 2.92 µM).

Question: What about the MIC90 (Prevotella denticola) of the same compound?
Answer: Its MIC90 is 2 µg/mL (≈ 11.7 µM).

Question: And the MIC50 (Clostridium perfringens)?
Answer: Its MIC50 is 2 µg/mL (≈ 11.7 µM).

Question: And the MIC90 (Clostridium perfringens)?
Answer: The MIC90 was 4 µg/mL (≈ 23.4 µM).

Question: And the MIC50 (Thomasclavelia ramosa)?
Answer: Its MIC50 is 1 µg/mL (≈ 5.84 µM).

Question: And the MIC90 (Thomasclavelia ramosa)?
Answer: Its MIC90 is 1 µg/mL (≈ 5.84 µM).

Question: And the MIC50 (Clostridium glycolicum)?
Answer: The MIC50 was 0.5 µg/mL (≈ 2.92 µM).

Question: And the MIC90 (Clostridium glycolicum)?
Answer: The MIC90 was 4 µg/mL (≈ 23.4 µM).

Question: And the MIC50 (Parvimonas micra)?
Answer: The MIC50 was 0.25 µg/mL (≈ 1.46 µM).

Question: And the MIC90 (Parvimonas micra)?
Answer: The MIC90 was 0.25 µg/mL (≈ 1.46 µM).

Question: What about the MIC50 (Solobacterium moorei) of the same compound?
Answer: Its MIC50 is 0.5 µg/mL (≈ 2.92 µM).

Question: And the MIC90 (Solobacterium moorei)?
Answer: Its MIC90 is 1 µg/mL (≈ 5.84 µM).

Question: What about the MIC50 (Gemella sanguinis) of the same compound?
Answer: Its MIC50 is 1 µg/mL (≈ 5.84 µM).

Question: And the MIC90 (Gemella sanguinis)?
Answer: The MIC90 was 4 µg/mL (≈ 23.4 µM).

Question: What about the MIC50 (Prevotella intermedia) of the same compound?
Answer: Its MIC50 is 0.25 µg/mL (≈ 1.46 µM).

Question: And the MIC90 (Prevotella intermedia)?
Answer: Its MIC90 is 1 µg/mL (≈ 5.84 µM).

Question: And the MIC50 [4]?
Answer: Its MIC50 is 1 µg/mL (≈ 5.84 µM).

Question: What about the MIC90 [4] of the same compound?
Answer: Its MIC90 is 2 µg/mL (≈ 11.7 µM).

Question: And the MIC50 (Lacrimispora sphenoides)?
Answer: The MIC50 was 0.5 µg/mL (≈ 2.92 µM).

Question: And the MIC90 (Lacrimispora sphenoides)?
Answer: Its MIC90 is 4 µg/mL (≈ 23.4 µM).
